Assay results of several laboratories.
Sample: plasma

SMILES	species	route	dose	notes	Cmax
CNC(=O)c1cc(Oc2ccc(NC(=O)Nc3cc(C(C)(C)C)nn3-c3ccc4ncccc4c3)c(F)c2)ccn1	human	oral	200 mg	multiple doses, twice daily	377 ng/mL
C[C@@]1(c2cc(NC(=O)c3ccc(C#N)cn3)ccc2F)C=CSC(N)=N1	male human	oral	1 mg	single dose	6.72 ng/mL
COc1cc2c(cc1OC)CN(CCc1ccc(NC(=O)c3cc(OC)c(OC)cc3NC(=O)c3cnc4ccccc4c3)cc1)CC2	human	intravenous	2 mg/kg	patients	2500 nM
CO[C@H]1/C=C\C=C(/C)C(=O)NC2=CC(=O)C(NCCN(C)C)=C(C[C@@H](C)C[C@H](OC)[C@H](O)[C@@H](C)/C=C(\C)[C@@H]1OC(N)=O)C2=O	human	intravenous	12 mg/m²	patients, infusion	196 ng/mL
CO[C@@H]1[C@H](OC(=O)N2CC(CCN3CCOCC3)C2)CC[C@]2(CO2)[C@H]1[C@@]1(C)O[C@@H]1CC=C(C)C	human	subcutaneous	3.6 mg	single dose, healthy volunteers	16.1 ng/mL
CC[C@H](C)C(=O)O[C@H]1C[C@H](O)C=C2C=C[C@H](C)[C@H](CC[C@@H](O)C[C@@H](O)CC(=O)O)[C@H]21	human	oral	20 mg		11.4 ng/mL
Cn1cc(-c2ccc(S(=O)(=O)[C@@H]3C[C@@H](C(=O)NC4(C#N)CC4)N(C(=O)C4(C(F)(F)F)CC4)C3)c(C(F)(F)F)c2)cn1	human	oral	1 mg	single dose, fasted, healthy volunteers	4.51 ng/mL
CC(C)n1cc(C#N)c2cc(-n3cc(C(=O)O)cn3)ccc21	male human	oral	600 mg	single dose, fasted, healthy volunteers	18200 ng/mL
CCOc1cc2ncc(C#N)c(Nc3ccc(OCc4ccccn4)c(Cl)c3)c2cc1NC(=O)/C=C/[C@H]1CCCN1C	human	oral	80 mg	single dose	26.5 ng/mL
COc1ccc([C@@H]2CN(C(=O)[C@@H](O)CO)C[C@@]2(C)[C@@H](C)O)cc1OC1CN(c2ccc(C)cn2)C1	human	oral	10 mg	single dose, healthy volunteers	319 ng/mL
FC(F)(F)c1ccc(CNc2ccc(Cc3c[nH]c4ncc(Cl)cc34)cn2)cn1	human	oral	1600 mg	multiple doses, patients	8770 ng/mL
CCCOc1ccc([C@H]2CNC(=O)N2c2ccc3[nH]cnc3c2)cc1	human	oral	200 mg	fasted, healthy volunteers	989 ng/mL
Nc1cc(C(F)(F)F)c(-c2cc(N3CCOCC3)nc(N3CCOCC3)n2)cn1	human	oral	50 mg/day	patients	595 ng/mL
O=C(NO)c1ccc(CN(c2cnccn2)c2cnccn2)cc1	human	oral	800 mg	multiple doses, twice daily, patients	1270 ng/mL
Cc1ccc(C(=O)N(CCCN)[C@@H](c2oc3cc(Cl)ccc3c(=O)c2Cc2ccccc2)C(C)C)cc1	human	intravenous	5 mg/m²	single dose, patients, infusion	607 ng/mL
CS(=O)(=O)CCNCc1ccc(-c2ccc3ncnc(Nc4ccc(OCc5cccc(F)c5)c(Cl)c4)c3c2)o1	human	oral	750 mg	multiple doses, twice daily, steady state, patients	2110 ng/mL
CCn1c(=O)c(-c2cc(NC(=O)Nc3ccccc3)c(F)cc2Br)cc2cnc(NC)cc21	human	oral	20 mg	single dose, patients	109 ng/mL
CCc1nc2c(C)cc(N3CCN(CC(=O)N4CC(O)C4)CC3)cn2c1N(C)c1nc(-c2ccc(F)cc2)c(C#N)s1	human	oral	60 mg	single dose, fed, healthy volunteers	600 ng/mL

SMILES	species	route	dose	notes	Cmax
CC(C)(Sc1ccncc1-c1ccc(C#N)c2ccccc12)C(=O)O	male human	oral	5 mg	single dose, fasted, healthy volunteers	72.9 ng/mL
Cn1c(=O)oc2ccc(-c3ccc(C[C@@H](C#N)NC(=O)[C@@H]4CNCCCO4)cc3)cc21	male human	oral	35 mg	single dose, healthy volunteers	668 nM
NS(=O)(=O)NCCNc1nonc1C(=NO)Nc1ccc(F)c(Br)c1	human	oral	500 mg	multiple doses, twice daily, steady state, patients	4820 nM
COc1cc(C(=O)NC2CCN(C)CC2)c(F)cc1Nc1ncc(C(F)(F)F)c(Oc2cccc3c2C(=O)N(C)C3)n1	human	oral	50 mg	multiple doses, once daily, steady state, patients	430 nM
CNCc1ccc(-c2[nH]c3cc(F)cc4c3c2CCNC4=O)cc1	human	oral	600 mg	multiple doses, twice daily, steady state	2650 ng/mL
C#Cc1cccc(Nc2ncnc3cc(OCCOC)c(OCCOC)cc23)c1	human	oral	50 mg	patients	1170 nM
O=C(/C=C/c1cccc(S(=O)(=O)Nc2ccccc2)c1)NO	human	intravenous	1800 mg/m²	patients	76800 ng/mL
CC(C)(O)c1ccccc1-c1ccc2[nH]c(/C=C/c3ccc(C(F)(F)F)cc3)nc2c1	male human	oral	225 mg	single dose, fasted, healthy volunteers	525 ng/mL
O=C(Nc1c(Cl)cncc1Cl)c1ccc(OC(F)F)c(OCC2CC2)c1	human	oral	0.375 mg	single dose, fasted	9.2 ng/mL
CCO[C@H]1CCN(Cc2c(OC)cc(C)c3[nH]ccc23)[C@H](c2ccc(C(=O)O)cc2)C1	human	oral	50 mg	multiple doses, twice daily, patients	1800 ng/mL
CC(C)(C(=O)N1CCOc2c(C#N)cncc2C1)C(F)F	human	oral	20 mg	multiple doses, once daily	250 ng/mL
COCCOc1cnc2ccn([C@H](C)c3nnc4c(F)cc(-c5cnn(C)c5)cn34)c(=O)c2c1	human	oral	50 mg	multiple doses, once daily, patients	730 ng/mL
N#CN1C[C@H](n2nc(-c3ccc(Oc4ccc(Cl)cn4)cc3)c(C(N)=O)c2N)CCC12CC2	human	oral	600 mg	fasted	1060 ng/mL
Br.Cc1ccc(Sc2ccccc2N2CCNCC2)c(C)c1	human	oral	20 mg	multiple doses, steady state, healthy volunteers	33 ng/mL
CO[C@H]1CC[C@H](N2C(=O)CNc3ncc(-c4ccc(C(C)(C)O)nc4)nc32)CC1	human	oral	7.5 mg	multiple doses, patients	50.8 ng/mL
CCCCC[C@H](O)CC[C@@H]1[C@H]2Cc3cccc(OCC(=O)O)c3C[C@H]2C[C@H]1O	human	inhaled	36 µg	single dose, healthy volunteers	0.87 ng/mL
CCCCC1=NC2(CCCC2)C(=O)N1Cc1ccc(-c2ccccc2S(=O)(=O)Nc2noc(C)c2C)c(COCC)c1	human	oral	200 mg	single dose, fasted, healthy volunteers	5150 ng/mL
